Compound activity as filed in PubChem BioAssay.
An excerpt weighted towards active compounds, which were near 3.8% of everything screened.
INS promoter inh – inhibitors of insulin promoter-driven GFP, primary screen, imaging, TRM-6 cells (human fetal islet line), eGFP reporter, cell count; 0.9% of 130,000 active; inhibition, % at 2 µM; AID 1273, 2008; reporter expression induced with tamoxifen;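 active = inhibition above the mean plus 3 SD, with well images judged a real hit on visual review, cut at about 60% in these data, passing the limit was not always enough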
RAM inhibit – inhibitors of the yeast RAM network, primary screen, dse1pr::URA3 reporter, 5-FOA selection; S. cerevisiae dse1pr::URA3 reporter, 5-FOA growth OD615, 2 d; analog-sensitive cbk1-as2 kinase mutant strain; inhibition, % at 50 µM; AID 868, 2007; 1.8% of 190,000 active;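 active = inhibition above a set limit, 3 SD over mean compound inhibition, cut at about 8.4% in these data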;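 note: 0% = DMSO-only wells with no growth and 100% = 10 µM 1-NA-PP1 full growth; inhibition rescues growth on 5-FOA so higher OD means more RAM inhibition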
NPY2 pot ag – NPY-Y2 potentiators or agonists, primary screen, cell-based | Neuropeptide Y receptor type 2 (Homo sapiens), P49146 | cells expressing NPY-Y2, potentiator/agonist read-out | activation, % at 3.6 µM | 0.45% of 220,000 active | AID 1359, 2008; in the data active = activation above about 27%;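 note: cells stimulated with NPY near EC25 plus isoproterenol at EC100; 0% = vehicle plus submaximal agonist and 100% = vehicle plus saturating agonist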
Target sequence (P49146 whole entry, looked up): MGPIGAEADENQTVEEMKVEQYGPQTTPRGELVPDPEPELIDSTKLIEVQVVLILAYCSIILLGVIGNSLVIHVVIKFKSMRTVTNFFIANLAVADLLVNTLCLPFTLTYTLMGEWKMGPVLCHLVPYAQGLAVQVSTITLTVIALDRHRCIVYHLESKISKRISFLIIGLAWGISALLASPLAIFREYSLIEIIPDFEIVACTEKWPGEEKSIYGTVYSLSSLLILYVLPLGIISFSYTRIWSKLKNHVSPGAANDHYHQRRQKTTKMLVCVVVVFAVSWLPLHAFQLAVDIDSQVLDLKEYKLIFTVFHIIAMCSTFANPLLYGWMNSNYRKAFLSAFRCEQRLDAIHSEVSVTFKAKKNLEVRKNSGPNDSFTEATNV
NPY1 pot ag – NPY-Y1 receptor potentiators or agonists, primary screen, cell-based; activation, % at 3.6 µM; NPY-Y1 expressing cells, potentiator/agonist activation; 0.37% of 220,000 active; AID 1304, 2008; in the data active = activation above about 33%, passing the limit was not always enough;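 note: cells stimulated with NPY at EC10 then isoproterenol at EC100; 0% = low agonist plus stimulus and 100% = saturating agonist plus stimulus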
NPY Y2 blocker – NPY-Y2 receptor antagonists, primary screen, cell-based. inhibition, % at 2.7 µM. Neuropeptide Y receptor type 2 (Homo sapiens), P49146. 0.99% of 140,000 active. NPY-Y2 expressing cells, antagonist mode; in the data active = inhibition above about 17%;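 note: 0% = vehicle with agonist challenge and 100% = reference antagonist with challenge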
NPY Y1 blocker – NPY-Y1 receptor antagonists, primary screen, cell-based; HEK293-CNG Y1 cells, membrane potential fluorescence; NPY at EC95, then isoproterenol; inhibition, % at 3.6 µM; 1% of 200,000 active; AID 1040, 2008;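 active = inhibition above the campaign mean inhibition of all tested compounds plus 3 SD, cut at about 20% in these data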;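 note: 0% = DMSO wells given NPY plus isoproterenol and 100% = isoproterenol alone without NPY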
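Material: HEK293 cells co-expressing NPY Y1 receptor and cyclic-nucleotide gated channel. Timing: compound incubation 1 h at room temperature, readout 45 min post-stimulation. Signal: fluorescence, membrane potential probe.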
Numbers without * were called inactive.

Screening O=C(c1ccc2c(c1)OCO2)N(CC1CCCO1)C1(C(=O)NC2CCCCC2)CCCCC1 (centres undefined) returned INS promoter inh -23, RAM inhibit 2, NPY2 pot ag -7, NPY1 pot ag -10, NPY Y2 blocker 29* and NPY Y1 blocker 22*.
`CS(=O)(=O)N1CCC(C(=O)Nc2ccc(OCc3ccccc3)cc2)CC1` gave INS promoter inh 71*, RAM inhibit 3, NPY2 pot ag -19, NPY1 pot ag -19, NPY Y2 blocker 0 and NPY Y1 blocker 0.
Screening N/C(=N\N=C\c1ccc2c(c1)OCO2)SC1CC(=O)N(c2ccc(C(=O)O)cc2)C1=O (centres undefined) returned RAM inhibit 8.6*, NPY2 pot ag 9, NPY1 pot ag -2 and NPY Y1 blocker 5.
Screening CCCCCn1c2c(c(=N)c3ccccc31)CCC2 returned NPY2 pot ag 4 and NPY1 pot ag -46.
Screening CCCCCC1CC(CC(=O)NC(=S)Nc2ccc([N+](=O)[O-])cc2)C(=O)O1 (centres undefined) returned INS promoter inh 35, RAM inhibit 11*, NPY2 pot ag -11, NPY1 pot ag -55, NPY Y2 blocker 4 and NPY Y1 blocker 0.
For Cc1c(NC(=O)CN2c3ccccc3CC2C)c(=O)n(-c2ccccc2)n1C (centres undefined) the results were RAM inhibit 2, NPY2 pot ag 3, NPY1 pot ag 5 and NPY Y1 blocker 0.
Screening COCCCN1C(=O)C(=O)/C(=C(/O)c2ccccc2)C1c1ccc2c(c1)OCO2 (centres undefined) returned RAM inhibit 9.7*, NPY2 pot ag -9, NPY1 pot ag 17, NPY Y2 blocker -1 and NPY Y1 blocker 8.
Cc1ccc(CSCCNS(=O)(=O)c2ccc(C)cc2)cc1 was read as RAM inhibit 2, NPY2 pot ag -2, NPY1 pot ag -6, NPY Y2 blocker 7 and NPY Y1 blocker 10.
For CCN(CC)c1ccc(/C=N/N2CCN(c3ccccn3)CC2)cc1 the results were NPY2 pot ag -2 and NPY1 pot ag -5.
`COc1ccc(S(=O)(=O)N(CC(=O)NC(C)C)Cc2ccccc2)cc1` gave INS promoter inh -63, RAM inhibit 1, NPY2 pot ag 1, NPY1 pot ag 6, NPY Y2 blocker 4 and NPY Y1 blocker 0.
CCCc1nn(C)c(C(=O)Nc2ccc(Cl)cc2)c1Cl was read as RAM inhibit 3, NPY2 pot ag -8, NPY1 pot ag -12, NPY Y2 blocker 8 and NPY Y1 blocker 8.
Screening CCN(CC)c1nc(-c2ccc(Cl)cc2)cc(C(F)(F)F)c1C#N returned INS promoter inh -10, RAM inhibit 9.6*, NPY2 pot ag -3, NPY1 pot ag 5, NPY Y2 blocker 1 and NPY Y1 blocker -5.
`CCOc1ccccc1N=CC1=C(O)CC(c2ccccc2)CC1=O` (centres undefined) gave INS promoter inh -79, RAM inhibit 11*, NPY2 pot ag -20, NPY1 pot ag -29 and NPY Y1 blocker 5.
For Cc1cccc(C2(c3cccc(C)c3)OC(=O)c3ccccc32)c1 the results were INS promoter inh -17, RAM inhibit 9.0*, NPY2 pot ag -6, NPY1 pot ag 2, NPY Y2 blocker 16 and NPY Y1 blocker 7.
`O=S(=O)(NC1CCCC1)c1ccc(S(=O)(=O)N(Cc2cccs2)CC2CCCO2)cc1` (centres undefined) gave RAM inhibit 9.6*, NPY2 pot ag 17, NPY1 pot ag 20, NPY Y2 blocker 1 and NPY Y1 blocker -5.
CC(O)C(C(=O)OCc1ccc([N+](=O)[O-])cc1)N1C(=O)c2ccccc2C1=O (centres undefined) was read as INS promoter inh 62*, RAM inhibit 0, NPY2 pot ag 14, NPY1 pot ag -5, NPY Y2 blocker 0 and NPY Y1 blocker -4.
`N#Cc1ccc(COn2nnc3ccccc32)cc1` gave RAM inhibit 1, NPY2 pot ag 1, NPY1 pot ag 14 and NPY Y1 blocker 8.
